From ChEMBL document CHEMBL4354879, “Bioisosteric Discovery of NPA101.3, a Second-Generation RET/VEGFR2 Inhibitor Optimized for Single-Agent Polypharmacology” (J Med Chem, 2020)
Activity calls are given as the source filed them. The calls are words filed in the database; no cut-off is given here.

Assays:
[1] = tested on: Proto-oncogene tyrosine-protein kinase receptor Ret (Homo sapiens), P07949 [C634R]; experiment: Inhibition of RET isoform 9 C634R mutant (unknown origin) expressed in rat Rat1 assessed as reduction in RET phosphorylation at Y905 residue at 0.3 nM measured after 2 hrs by Western blot analysis; format: cell-based
Outline: (§1)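 RAT1 fibroblasts expressing RET-9 C634R, serum-starved, treated 2 h with 0.1–10.0 nM; 50 μg lysate blotted for RET pY905 and pY1062, normalized to total RET; ECL detection.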

[2] = tested on: Proto-oncogene tyrosine-protein kinase receptor Ret (Homo sapiens), P07949 [M918T]; experiment: Inhibition of Ret isoform 9 M918T mutant in human MZ-CRC-1 cells assessed as reduction in SHC phosphorylation at 0.3 to 30 nM measured after 2 hrs by Western blot analysis; format: cell-based
[3] = tested on: Proto-oncogene tyrosine-protein kinase receptor Ret (Homo sapiens), P07949 [V804L]; experiment: Inhibition of RET isoform 9 V804L mutant (unknown origin) expressed in rat Rat1 assessed as reduction in RET phosphorylation at Y905 residue at 1 to 100 nM measured after 2 hrs by Western blot analysis; format: cell-based
Outline: (§2)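 Serum-starved RAT1 (RET point mutants) or NIH3T3 (RET rearrangements) cells expressing short RET-9 isoform, treated 2 h; 50 μg total lysate immunoblotted with anti-phospho-Y1062 and anti-phospho-Y905 RET antibodies, normalized to total RET; ECL detection. Compound from 50 mM DMSO stock diluted in growth medium.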

[4] = molecular target: High affinity nerve growth factor receptor (Homo sapiens, UniProt P04629); experiment: Inhibition of recombinant human His-tagged TRKA cytoplasmic domain (441 to 796 residues) expressed in baculovirus expression system using peptide substrate preincubated for 60 mins followed by substrate addition by microfluidic assay
[5] = molecular target: T1, SHC-transforming protein 1 (Homo sapiens) (UniProt P29353); experiment: Effect on SHC phosphorylation in RET deficient human 8505C cells at 1 to 100 nM measured after 2 hrs by western blot analysis; format: cell-based
T1 sequence (whole entry): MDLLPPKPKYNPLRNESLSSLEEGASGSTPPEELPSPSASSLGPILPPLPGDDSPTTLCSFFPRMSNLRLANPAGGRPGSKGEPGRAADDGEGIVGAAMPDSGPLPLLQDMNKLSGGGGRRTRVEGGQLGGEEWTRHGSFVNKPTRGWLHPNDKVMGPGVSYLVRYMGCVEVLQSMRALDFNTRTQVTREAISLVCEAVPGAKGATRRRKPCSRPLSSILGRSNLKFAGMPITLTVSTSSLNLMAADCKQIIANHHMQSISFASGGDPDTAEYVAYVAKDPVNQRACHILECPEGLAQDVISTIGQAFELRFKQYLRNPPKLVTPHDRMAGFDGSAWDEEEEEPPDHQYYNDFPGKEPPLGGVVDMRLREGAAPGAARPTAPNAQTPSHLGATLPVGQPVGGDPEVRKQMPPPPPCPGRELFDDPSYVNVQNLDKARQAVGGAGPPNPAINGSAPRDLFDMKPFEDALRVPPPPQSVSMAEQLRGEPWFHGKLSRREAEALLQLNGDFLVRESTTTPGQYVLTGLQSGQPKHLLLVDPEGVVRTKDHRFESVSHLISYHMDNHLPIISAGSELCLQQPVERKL

[6] = molecular target: Tyrosine-protein kinase HCK (Homo sapiens) (UniProt P08631); experiment: Binding affinity to wild-type human full length HCK (M22 to P526 residues) expressed in bacterial expression system at 100 nM by Kinomescan method relative to control
[7] = tested on: 8505C; experiment: Cytotoxicity against RET deficient human 8505C cells supplemented with fresh medium containing compound for every 2 to 3 days measured during compound dosing; format: functional, cell-based
Outline: (§3)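 Human RET-negative lines were seeded in six-well plates at 10000 cells/well, in 5% FCS (Nthy-ori-3-1) or 10% FCS (BCPAP, 8505-C, CALU-1, A549, PC-9). Drug or vehicle was added the day after plating, with medium changed every 2–3 days. Cells were counted every 2–3 days. IC50 was fitted from the last day of the growth curves.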

[8] = tested on: Mus musculus; experiment: In vivo inhibition of VEGFR2 in BALB/c nu/nu mouse implanted with mouse NIH/3T3 cells harboring RET isoform 9 C634R mutant assessed as reduction in VEGFR2 phosphorylation at 3 mg/kg, po administered once daily via gavage for 3 days measured 3 hrs post-last dose by Western blot analysis; format: functional, organism-based
[9] = tested on: A549; experiment: Effect on MAPK phosphorylation in RET deficient human A549 cells at 1 to 100 nM measured after 2 hrs by western blot analysis; format: cell-based
[10] = molecular target: Centrosomal protein 43/RET (Homo sapiens) (UniProt P07949+O95684); experiment: Inhibition of FGFR1OP/RET isoform 9 (unknown origin) expressed in mouse NIH/3T3 cells assessed as reduction in RET phosphorylation at Y1062 residue at 1 to 100 nM measured after 2 hrs by Western blot analysis; format: cell-based; outline: as §2
[11] = tested on: Proto-oncogene tyrosine-protein kinase receptor Ret (Homo sapiens), P07949 [M918T]; experiment: Inhibition of RET […] M918T mutant (unknown origin) expressed in mouse BAF3 cells assessed as reduction in RET phosphorylation at Y905 residue at 0.3 to 30 nM measured after 2 hrs by Western blot analysis; format: cell-based
Outline: (§4)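 Ba/F3 cells stably expressing long-isoform RET-51 mutants (electroporation), cultured in RPMI/10% FCS without IL-3; RET phosphorylation read by Western blot with anti-phospho-Y905 and anti-phospho-Y1062 antibodies, ECL detection.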

[12] = molecular target: Coiled-coil domain-containing protein 6/Tyrosine-protein kinase receptor RET (Homo sapiens) (UniProt P07949+Q16204); experiment: Inhibition of CCDC6/RET in human LC2/ad cells assessed as reduction in MAPK phosphorylation at 0.3 to 30 nM measured after 2 hrs by Western blot analysis; format: cell-based
[13] = tested on: A549; experiment: Cytotoxicity against RET deficient human A549 cells supplemented with fresh medium containing compound for every 2 to 3 days measured during compound dosing; format: functional, cell-based; outline: as §3
[14] = molecular target: Vascular endothelial growth factor receptor 2 (Homo sapiens, UniProt P35968); experiment: Inhibition of recombinant human His-tagged VEGFR2 cytoplasmic domain (789 to 1356 residues) expressed in baculovirus expression system using peptide substrate preincubated for 60 mins followed by substrate addition by microfluidic assay
[15] = Toxicity in BALB/c nu/nu mouse assessed as change in alkaline phosphatase level at 10 mg/kg, po administered daily for 7 days; format: organism-based; conditions: in vivo, 168 h
Outline: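 Mice dosed orally with 10 mg/kg/day for 7 days; standard blood markers of organ damage measured.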

[16] = tested on: Proto-oncogene tyrosine-protein kinase receptor Ret (Homo sapiens), P07949 [C634R]; experiment: Inhibition of RET […] C634R mutant (unknown origin) expressed in mouse BAF3 cells assessed as reduction in RET phosphorylation at Y905 residue at 0.3 to 30 nM measured after 2 hrs by Western blot analysis; format: cell-based; outline: as §4
[17] = tested on: Proto-oncogene tyrosine-protein kinase receptor Ret (Homo sapiens), P07949 [C634R]; experiment: Inhibition of RET isoform 9 C634R mutant (unknown origin) expressed in rat Rat1 assessed as reduction in RET phosphorylation at Y905 residue at 3 nM measured after 2 hrs by Western blot analysis; format: cell-based; outline: as §1

Proto-oncogene tyrosine-protein kinase receptor Ret (Homo sapiens), P07949 [C634R], sequence (P07949 whole entry C634R, canonical isoform): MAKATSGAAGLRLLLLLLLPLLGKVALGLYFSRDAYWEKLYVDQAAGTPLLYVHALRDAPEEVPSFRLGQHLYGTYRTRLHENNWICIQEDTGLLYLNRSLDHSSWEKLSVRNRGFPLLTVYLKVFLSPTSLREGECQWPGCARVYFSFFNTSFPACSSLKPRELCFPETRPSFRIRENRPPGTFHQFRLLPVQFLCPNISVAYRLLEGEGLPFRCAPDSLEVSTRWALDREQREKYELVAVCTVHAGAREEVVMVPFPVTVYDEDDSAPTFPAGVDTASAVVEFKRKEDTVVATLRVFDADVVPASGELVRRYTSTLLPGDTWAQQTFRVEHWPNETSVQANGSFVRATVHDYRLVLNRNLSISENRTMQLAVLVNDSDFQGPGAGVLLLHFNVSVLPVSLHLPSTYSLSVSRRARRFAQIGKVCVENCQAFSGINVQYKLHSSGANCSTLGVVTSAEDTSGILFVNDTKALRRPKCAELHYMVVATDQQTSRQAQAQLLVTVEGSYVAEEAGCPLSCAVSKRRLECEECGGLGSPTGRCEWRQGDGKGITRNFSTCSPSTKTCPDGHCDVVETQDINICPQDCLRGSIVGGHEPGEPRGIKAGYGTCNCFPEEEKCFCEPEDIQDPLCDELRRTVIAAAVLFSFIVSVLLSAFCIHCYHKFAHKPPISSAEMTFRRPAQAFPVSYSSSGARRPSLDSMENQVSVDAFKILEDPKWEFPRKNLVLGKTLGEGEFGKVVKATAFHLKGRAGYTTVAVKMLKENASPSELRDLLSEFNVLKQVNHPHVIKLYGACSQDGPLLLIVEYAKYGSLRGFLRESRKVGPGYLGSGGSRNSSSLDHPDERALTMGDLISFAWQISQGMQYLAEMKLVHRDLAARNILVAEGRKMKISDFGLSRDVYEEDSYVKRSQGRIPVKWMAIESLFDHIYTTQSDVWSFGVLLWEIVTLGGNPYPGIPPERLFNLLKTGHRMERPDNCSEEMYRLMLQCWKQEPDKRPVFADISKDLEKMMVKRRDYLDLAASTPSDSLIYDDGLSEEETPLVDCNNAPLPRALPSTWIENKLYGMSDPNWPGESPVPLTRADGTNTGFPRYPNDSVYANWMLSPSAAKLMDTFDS
Proto-oncogene tyrosine-protein kinase receptor Ret (Homo sapiens), P07949 [M918T], sequence (P07949 whole entry M918T, canonical isoform): as the sequence (P07949 whole entry C634R, canonical isoform) above, with R634C, M918T counted along it
Centrosomal protein 43/RET (Homo sapiens), sequence (O95684 whole entry, looked up, canonical isoform): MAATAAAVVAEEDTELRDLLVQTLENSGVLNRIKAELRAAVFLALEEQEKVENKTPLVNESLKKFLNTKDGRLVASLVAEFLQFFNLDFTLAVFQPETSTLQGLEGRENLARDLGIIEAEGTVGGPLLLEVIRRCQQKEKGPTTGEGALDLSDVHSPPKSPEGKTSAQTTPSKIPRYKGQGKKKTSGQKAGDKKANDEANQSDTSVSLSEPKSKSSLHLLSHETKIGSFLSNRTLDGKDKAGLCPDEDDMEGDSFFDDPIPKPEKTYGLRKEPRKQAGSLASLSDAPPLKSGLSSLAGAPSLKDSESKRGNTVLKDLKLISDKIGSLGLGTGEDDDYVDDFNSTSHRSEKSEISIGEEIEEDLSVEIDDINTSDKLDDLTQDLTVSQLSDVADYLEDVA
Centrosomal protein 43/RET (Homo sapiens), sequence (P07949 whole entry, looked up, canonical isoform): as the sequence (P07949 whole entry C634R, canonical isoform) above, with R634C counted along it
Proto-oncogene tyrosine-protein kinase receptor Ret (Homo sapiens), P07949 [V804L], sequence (P07949 whole entry V804L, canonical isoform): as the sequence (P07949 whole entry C634R, canonical isoform) above, with R634C, V804L counted along it
High affinity nerve growth factor receptor, sequence (P04629 whole entry, the tested form may be a part): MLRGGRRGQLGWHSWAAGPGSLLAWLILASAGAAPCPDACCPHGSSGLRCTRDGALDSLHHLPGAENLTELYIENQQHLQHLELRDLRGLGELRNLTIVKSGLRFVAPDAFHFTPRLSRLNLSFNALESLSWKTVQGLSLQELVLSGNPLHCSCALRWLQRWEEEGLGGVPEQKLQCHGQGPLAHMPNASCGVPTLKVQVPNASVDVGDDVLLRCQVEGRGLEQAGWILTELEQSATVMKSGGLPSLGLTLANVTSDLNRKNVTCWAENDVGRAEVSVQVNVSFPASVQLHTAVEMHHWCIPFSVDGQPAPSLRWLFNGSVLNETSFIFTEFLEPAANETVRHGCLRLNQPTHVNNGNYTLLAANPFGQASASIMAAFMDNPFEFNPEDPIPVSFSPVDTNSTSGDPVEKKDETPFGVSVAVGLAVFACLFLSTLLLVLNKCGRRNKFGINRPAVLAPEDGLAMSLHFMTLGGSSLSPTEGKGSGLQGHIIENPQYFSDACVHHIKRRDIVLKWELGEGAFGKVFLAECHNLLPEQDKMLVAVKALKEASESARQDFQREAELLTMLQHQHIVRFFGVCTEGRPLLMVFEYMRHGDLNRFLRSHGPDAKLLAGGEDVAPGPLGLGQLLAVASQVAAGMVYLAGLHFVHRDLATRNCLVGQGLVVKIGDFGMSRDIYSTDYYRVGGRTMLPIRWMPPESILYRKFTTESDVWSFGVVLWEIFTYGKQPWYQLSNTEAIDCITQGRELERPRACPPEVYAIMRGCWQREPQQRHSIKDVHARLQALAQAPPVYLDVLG
Coiled-coil domain-containing protein 6/Tyrosine-protein kinase receptor RET (Homo sapiens), sequence (P07949 29-1114 limits assumed): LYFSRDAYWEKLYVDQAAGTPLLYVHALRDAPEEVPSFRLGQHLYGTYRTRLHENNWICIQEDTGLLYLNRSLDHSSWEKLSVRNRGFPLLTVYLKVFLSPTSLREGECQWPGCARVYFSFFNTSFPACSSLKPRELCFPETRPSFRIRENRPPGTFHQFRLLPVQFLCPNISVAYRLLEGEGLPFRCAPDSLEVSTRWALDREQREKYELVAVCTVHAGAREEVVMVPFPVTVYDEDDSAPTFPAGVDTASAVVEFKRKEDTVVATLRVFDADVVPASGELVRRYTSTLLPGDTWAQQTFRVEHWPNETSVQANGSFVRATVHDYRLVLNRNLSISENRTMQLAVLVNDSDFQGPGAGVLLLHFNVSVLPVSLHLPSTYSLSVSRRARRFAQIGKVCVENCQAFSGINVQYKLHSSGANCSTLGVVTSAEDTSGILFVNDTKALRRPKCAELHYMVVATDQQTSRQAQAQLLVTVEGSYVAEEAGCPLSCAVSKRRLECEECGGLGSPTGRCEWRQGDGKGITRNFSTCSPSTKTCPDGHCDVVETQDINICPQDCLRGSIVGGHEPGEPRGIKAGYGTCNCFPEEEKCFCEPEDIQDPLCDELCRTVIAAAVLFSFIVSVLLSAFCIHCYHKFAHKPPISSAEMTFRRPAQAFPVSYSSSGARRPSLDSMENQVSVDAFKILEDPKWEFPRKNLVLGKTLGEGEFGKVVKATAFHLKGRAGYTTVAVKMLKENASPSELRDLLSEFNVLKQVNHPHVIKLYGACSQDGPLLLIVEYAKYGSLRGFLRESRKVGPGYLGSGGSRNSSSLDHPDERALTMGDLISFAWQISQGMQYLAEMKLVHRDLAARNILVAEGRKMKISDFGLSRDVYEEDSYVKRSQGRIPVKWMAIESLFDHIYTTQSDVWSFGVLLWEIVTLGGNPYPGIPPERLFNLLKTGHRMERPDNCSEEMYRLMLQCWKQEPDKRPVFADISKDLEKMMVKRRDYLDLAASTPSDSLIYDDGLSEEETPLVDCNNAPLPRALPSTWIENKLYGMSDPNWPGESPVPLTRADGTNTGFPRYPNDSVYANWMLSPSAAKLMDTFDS
Coiled-coil domain-containing protein 6/Tyrosine-protein kinase receptor RET (Homo sapiens), sequence (Q16204 2-474 partner limits assumed): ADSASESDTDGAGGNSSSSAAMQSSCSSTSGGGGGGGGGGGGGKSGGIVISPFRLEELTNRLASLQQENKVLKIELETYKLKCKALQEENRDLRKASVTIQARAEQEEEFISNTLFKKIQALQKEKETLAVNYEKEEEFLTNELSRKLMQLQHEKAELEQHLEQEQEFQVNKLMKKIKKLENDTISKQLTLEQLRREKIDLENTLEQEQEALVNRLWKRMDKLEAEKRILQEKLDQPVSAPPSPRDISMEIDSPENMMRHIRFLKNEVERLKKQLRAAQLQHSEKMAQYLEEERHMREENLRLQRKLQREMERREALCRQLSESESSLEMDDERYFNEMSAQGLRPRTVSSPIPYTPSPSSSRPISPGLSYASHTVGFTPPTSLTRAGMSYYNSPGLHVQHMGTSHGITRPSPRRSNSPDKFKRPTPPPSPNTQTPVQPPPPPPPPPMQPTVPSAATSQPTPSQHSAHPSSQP
Tyrosine-protein kinase HCK (Homo sapiens), sequence (P08631 2-526 limits assumed): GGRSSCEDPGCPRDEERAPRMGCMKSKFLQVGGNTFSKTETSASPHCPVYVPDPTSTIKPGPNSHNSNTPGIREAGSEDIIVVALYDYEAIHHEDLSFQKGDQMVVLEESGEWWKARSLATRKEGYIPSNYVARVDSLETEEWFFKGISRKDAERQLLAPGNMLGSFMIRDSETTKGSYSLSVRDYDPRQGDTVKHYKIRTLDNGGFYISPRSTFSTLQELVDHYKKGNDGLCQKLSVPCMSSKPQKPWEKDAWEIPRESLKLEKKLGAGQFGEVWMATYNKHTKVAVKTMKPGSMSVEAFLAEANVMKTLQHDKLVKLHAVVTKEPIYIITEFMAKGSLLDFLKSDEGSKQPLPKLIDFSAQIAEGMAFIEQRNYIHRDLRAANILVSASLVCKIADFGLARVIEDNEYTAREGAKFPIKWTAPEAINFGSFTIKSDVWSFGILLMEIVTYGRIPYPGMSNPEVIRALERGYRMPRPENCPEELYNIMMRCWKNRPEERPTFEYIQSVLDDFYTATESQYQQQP

With `CC(C)(C)c1cc(NC(=O)Cc2ccc(-n3cnc4cc(-c5ccc(S(C)(=O)=O)cc5)ccc43)cc2)no1` the inhibition [1] was “Active”, the inhibition [2] was “Active” and the inhibition [3] was “Active”. For the same molecule, the IC50 [4] was 32 nM, the Activity [5] was “inactive” and the Activity [6] was over 90%. The IC50 [7] was over 100 nM, the inhibition [8] was “Active” and the Activity [9] was “inactive”. The inhibition [10] was “Active”, the inhibition [11] was “Active” and the inhibition [12] was “inactive”. The IC50 [13] was over 100 nM, the IC50 [14] was 3 nM and the Activity [15] was “Non-Toxic”. For the same molecule, the inhibition [16] was “Active” and the inhibition [17] was 100%.
